Measured values as given in the RNAGym collection of RNA variant scans (doi:10.1126/science.aae0568).
This sample holds only a part of the variants without activity.

B1: tRNA (parent)
chain: GUUCCGUUGGCGUAAUGGUAACGCGUCUCCCUCCUAAGGAGAAGACUGCGGGUUCGAGUCCCGUACGGAACG

Variants of: B1
Test: yeast fitness relative to wild type (ratio to wild type); higher = fitter; tRNA-Arg(CCU), competitive growth, 37 C, YPD
How it was run: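 Genotype frequency changes were the basis for Darwinian fitness relative to wild type. The frequencies came from 100-nucleotide paired-end sequencing of gene amplicons from the start population and each end population of pooled yeast strains with tRNA-Arg(CCU) gene variants at the native locus. Competition ran in YPD at 37°C for 24 hours in six replicates, genotypes needed ≥ 100 starting reads, and estimates < 0.5 were set to 0.5.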

| Variant | yeast fitness |
| --- | --- |
| A14C U54C | 0.702 |
| U16G U28A G52C U54A C66U | ≤ 0.5 |
| A21C C27A A37G A45C | 0.529 |
| C4A C11U C31G U53C U54G | ≤ 0.5 |
| C66A G68C | 0.678 |
| G17C C22A C31G C55G | ≤ 0.5 |
| U7G C11G U32A U53G | ≤ 0.5 |
| U2G C4U C61A C62U A65U | 0.521 |
| U13A C24U | 0.795 |
| A36C C55U U59A | ≤ 0.5 |
| U13A C27G U28A A65U A70U | 0.543 |
| G9A G48C G68C | 0.603 |
| U32G A69U | 0.711 |
| C4U U16A | 0.993 |
| U32A U53C A69C | ≤ 0.5 |
| U3C U59G | 0.71 |
| A21G C46U G56A C61G | ≤ 0.5 |
| U28A C49U | 0.804 |
| A45U A65G G67U A69G | ≤ 0.5 |
| G6C C46A | 0.951 |
| U13A C22G C24G A36U A40C A45G C66A | ≤ 0.5 |
| C29G U53C C61G G67A A69C | ≤ 0.5 |
| A20C C31U A40G G52C C62A A65G | ≤ 0.5 |
| C27A C55U | 0.662 |

| Variant | yeast fitness |
| --- | --- |
| G9C G58C | 1.06 |
| G10C U32A C61G A70U | ≤ 0.5 |
| G23A C27U C34U A45C | ≤ 0.5 |
| U8A C11A C24A C29A C34U C61G | ≤ 0.5 |
| U7A G18A A36C U47A G68A | 0.508 |
| C29G C30U C31G C49U G50C | ≤ 0.5 |
| C22A C24U C30U C31G C66U | 0.615 |
| C33G G52A A65C | ≤ 0.5 |
| A20U U32C | 0.882 |
| C4U G39A G67A | 0.61 |
| U3C C31U G48A | 0.734 |
| U19C U47C | 0.905 |
| C5U G9C A42G | 0.626 |
| U26C | 0.988 |
| G25A C34U A36U C60U | ≤ 0.5 |
| U2C A37U G52A | ≤ 0.5 |
| G6A A20C C66U | 0.889 |
| U7A A43C | 0.824 |
| C5A C24U A36C | ≤ 0.5 |
| A14U A40U | 0.597 |
| U32C A45C | 0.864 |
| C55A | 0.656 |
| C4G A15C G50C U54C | ≤ 0.5 |
| G6C G41A A45C A57C | ≤ 0.5 |

| Variant | yeast fitness |
| --- | --- |
| C4A A15G G17A C61G | ≤ 0.5 |
| G9A C30U C49U U64A | ≤ 0.5 |
| U3C G44C | 0.908 |
| C5A U7C U59A | ≤ 0.5 |
| C5A C22G C49U A57C | 0.779 |
| G18C C22U U26G C30G C55G C66A | ≤ 0.5 |
| C11A C30U C49G G50A U64A | ≤ 0.5 |
| C22G U32C G58A | 0.654 |
| U2A G67A | 0.844 |
| G10C C61U | 0.792 |
| U16G A45G G67C | 0.63 |
| C4A A15G G17A A21C U28A A40U | ≤ 0.5 |
| C30A C31A | 0.611 |
| A15G A20G C27U | 0.732 |
| A14C G25C C27G C34U U35A G38A A70G | ≤ 0.5 |
| A36G C46U | 0.952 |
| A14C C31U A40U A57G | 0.53 |
| U16A C27U G38A C60G A65C | ≤ 0.5 |
| C5G A20G C34A A40U | ≤ 0.5 |
| U8A A36U G68C | ≤ 0.5 |
| U26A A43C A45U A65C | ≤ 0.5 |
| A20U C24U A42U C46A C55U C61G A69C | 0.59 |
| C33A C60G A70G | ≤ 0.5 |
| G12C U28G A37G G41A G48A G67C | ≤ 0.5 |

| Variant | yeast fitness |
| --- | --- |
| C5A C34A A40U A43G C62U | ≤ 0.5 |
| A15G C24G G48C | ≤ 0.5 |
| C5U C34A G50C | ≤ 0.5 |
| C29G C66A | 0.506 |
| A45C U47C A57C G68C | ≤ 0.5 |
| C5U U7A G39C C49U | ≤ 0.5 |
| U2C C4A C60A C62U | ≤ 0.5 |
| C62A G63A | 0.578 |
| G12A A14C G50C | 0.535 |
| C61U A70G | 0.979 |
| C11A U13G C55A | 0.659 |
| A37C C60G C66G A70G | ≤ 0.5 |
| U26A C49G A70C | 0.574 |
| A37U C49U U64A | ≤ 0.5 |
| G51A C55U A65U | ≤ 0.5 |
| G23C G38C C49G | 0.534 |
| C24A A43U G48C | ≤ 0.5 |
| U53C U59A | 0.731 |
| G12C U28C U59A | 0.586 |
| U7G A43U U64C | 0.546 |
| U16A C46U G68C | 0.651 |
| U32A C34G G68A A69U A70U | ≤ 0.5 |
| A21U A40U A69C | 0.574 |
| C30G U59A | 0.595 |

| Variant | yeast fitness |
| --- | --- |
| U3A G50A | 0.853 |
| G12A C49G A69C | 0.551 |
| C5G G10C C22A U32C | ≤ 0.5 |
| G23A C33G U35G C60A C62U | ≤ 0.5 |
| C4U G38C G41A C61G | 0.707 |
| C11G A20C C24U A36C U47A C66U | ≤ 0.5 |
| U3A C4U U13A A36U C66U | 0.641 |
| C22U G48C G67C | ≤ 0.5 |
| A40U G58A | 0.92 |
| C31U C60A | 0.563 |
| C27G U53A G63A | ≤ 0.5 |
| U19C C22A U32A A37U A45U | ≤ 0.5 |
| C22U C46G C55A | ≤ 0.5 |
| C4G G12A U26A | ≤ 0.5 |
| G12C G48C G58A | 0.804 |
| G6A U8C G18C | ≤ 0.5 |
| C22U C61G A69G | 0.574 |
| C11A U13C C27A G63A | ≤ 0.5 |
| C55A G56C G67C | 0.574 |
| C31U C49U C60A G63C | ≤ 0.5 |
| C31A C34G A45U | 0.591 |
| G23A C24A C31A A36G G44A C60U C62A | ≤ 0.5 |
| C5A U19A C27U C55U | ≤ 0.5 |
| A20C C55U A70C | 0.612 |

| Variant | yeast fitness |
| --- | --- |
| C30G G38C G56A | 0.959 |
| C5G A14U C49U C61U | ≤ 0.5 |
| C5A C31G G51A | 0.577 |
| U8C C34U C55A C62U | 0.619 |
| G6A A15C C27A A37G A43G | ≤ 0.5 |
| U8A A21G C24A C30A A45U C49A A65U | ≤ 0.5 |
| C5U A36G G51C | ≤ 0.5 |
| C4A C34G A40U U47A G67C | 0.55 |
| C33G C34U C55U A65U G68C | ≤ 0.5 |
| G10A A37U | 0.622 |
| C4U G12A A20G C22U C55U | 0.606 |
| U32C A70G | 0.942 |
| C4U G44C C55G A69U | ≤ 0.5 |
| G12C A15C A20U G38C G50C | ≤ 0.5 |
| C11U U28C | 0.918 |
| C24U U32A G38A A57U | ≤ 0.5 |
| C4U C27G A43U C55G | ≤ 0.5 |
| U2A A21U A42G | ≤ 0.5 |
| G10C C11U C29G A42U | ≤ 0.5 |
| U8C G10A G23C C33U | 0.611 |
| A14C C46G | 0.953 |
| U16C G17C C24U | 0.559 |
| A37C A43G | 0.988 |
| C4G U8A G12A G48A A69C A70U | 0.561 |

| Variant | yeast fitness |
| --- | --- |
| G25C C29G G41A C49U G63A A65G C66U | ≤ 0.5 |
| C5G G6C A37G G51C A57G | ≤ 0.5 |
| G18A G23C C29U C31G | ≤ 0.5 |
| U8C G23C U26C C29G A45U | ≤ 0.5 |
| C29G U35C A45U C60G G63C | 0.669 |
| U13C G50C C66U | ≤ 0.5 |
| G51C C62U | 0.668 |
| C4U C11U A45C G48A G56C | ≤ 0.5 |
| G23U A43C | 0.605 |
| C4A C11U A21U G23A U64C G67A | 0.581 |
| U28A C49A A65C | 0.528 |
| U7C A14U G25C G39U C62G A65U | ≤ 0.5 |
| C11G A45G G67A | 0.539 |
| G41C A42G G51A G68C | ≤ 0.5 |
| U32C A57U A70C | ≤ 0.5 |
| C11U A15G C46A C62G G68A | ≤ 0.5 |
| C11U A15G C46A A57G | 0.629 |
| C4U C11U G25C G41A A57C G58A | ≤ 0.5 |
| C31G G63C | 0.614 |
| A42U G56A | 1.02 |
| U16C A43U G48C C60G | ≤ 0.5 |
| U2C C55G | 0.583 |
| A15U C29U C66A | 0.57 |
